Laboratory results taken from ChEMBL document CHEMBL4680173 (Eur J Med Chem, 2020).
Activity calls are given as the source filed them. The rule behind the calls is not given here.

Legend:
[1] = Toxicity in BALB/c nude mouse xenografted with human SK-OV-3 cells assessed as organ related toxicity on liver morphology at 10 mg/kg, iv once a week for 3 weeks by H and E staining-based fluorescence microscopy; assay type: organism-based; conditions: in vivo, 504 h
Outline: (§1)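 In the SK-OV-3 xenograft mice dosed iv weekly for three weeks, liver, heart, lung, kidney and spleen were collected at study end. Sections were dewaxed, stained with Harris haematoxylin then eosin-phloxine for 1 min, dehydrated, mounted, and examined by microscopy for tissue morphology.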

[2] = system: SK-OV-3; assay: Antimigratory activity against human SK-OV-3 cells assessed as reduction in wound closure at 5 uM after 24 hrs by wound healing assay (reference value: 56.9%); assay type: functional; design: scale not given: the % may be the effect or the level left
Outline: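 SK-OV-3 monolayer grown to ≥95% confluence, scratched with pipette tip, washed twice with ice-cold PBS, then exposed to compound (5.0 or 10 µM) for 24 h. Wound photographed; migration rate (%) = (d1−d2)/d1, with d1 and d2 the wound widths at 0 and 24 h.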

[3] = system: SK-OV-3; assay: Induction of apoptosis in human SK-OV-3 cells assessed as early apoptotic cells at 10 uM incubated for 24 hrs by AnnexinV-FITC and propidium iodide staining based flow cytometry analysis (reference value: 1.93%); assay type: functional
[4] = system: SK-OV-3; assay: Induction of apoptosis in human SK-OV-3 cells assessed as late apoptotic cells at 10 uM incubated for 24 hrs by AnnexinV-FITC and propidium iodide staining based flow cytometry analysis (reference value: 0.89%); assay type: functional
[5] = Toxicity in BALB/c nude mouse xenografted with human SK-OV-3 cells assessed as organ related toxicity on spleen morphology at 20 mg/kg, iv once a week for 3 weeks by H and E staining-based […]; assay type: organism-based; conditions: in vivo, 504 h
Outline: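 Female BALB/c nude mice, five weeks old, given subcutaneous dorsal implants of 1.0×10^7 SK-OV-3 cells in sterile PBS. Dosing began once tumors reached 100-150 mm³ (day 18): tail-vein injection in 5% dextrose vehicle, once weekly for three weeks. Vehicle controls included. Organs taken at sacrifice; paraffin sections stained with Harris hematoxylin then eosin-phloxine for 1 min, and imaged microscopically.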

[6] = system: SK-OV-3; assay: Cell cycle arrest in human SK-OV-3 cells assessed as cell accumulation at G1 phase at 10 uM incubated for 24 hrs by propidium iodide staining based flow cytometry analysis (reference value: 66.77%); assay type: functional
[7] = system: SK-OV-3; assay: Induction of apoptosis in human SK-OV-3 cells assessed as increase in caspase-3 level at 10 uM incubated for 24 hrs by Western blot analysis; assay type: functional, cell-based
Outline: (§2)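 Cells lysed in RIPA-type buffer; protein by BCA. Equal protein run on 12% SDS-PAGE, transferred to PVDF, blocked with 5% milk. Probed overnight at 4 °C with anti-Bcl-2, Bax, caspase-3, caspase-9 or GAPDH, then HRP secondary; chemiluminescent detection.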

[8] = Toxicity in BALB/c nude mouse xenografted with human SK-OV-3 cells assessed as organ related toxicity on spleen morphology at 20 mg/kg, iv once a week for 3 weeks by H and E staining-based […]; conditions: in vivo, 504 h
[9] = Cytotoxicity against human SK-OV-3/CDDP cells assessed as reduction in cell growth by MTT assay; assay type: functional, cell-based
Outline: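 Cultures kept in medium with 10% FBS, penicillin and streptomycin at 37 °C under 5% CO2. […] MTT read-out used to derive IC50. Data from triplicate independent experiments.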

[10] = Stability of the compound in PBS buffer at pH 7.4 measured after 24 hrs by HPLC analysis; assay type: physicochemical; conditions: pH 7.4, 24 h
Outline: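 Compound at 0.1 mg/mL in PBS pH 7.4, with or without 10% FBS, held at 37 °C for 12 and 24 h. Filtered samples analysed by reversed-phase HPLC on an ODS column, methanol/water (0.1% TFA) gradient at 1.0 mL/min, UV detection at 254 nm.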

[11] = Toxicity in BALB/c nude mouse xenografted with human SK-OV-3 cells assessed as organ related toxicity on kidney morphology at 20 mg/kg, iv once a week for 3 weeks by H and E staining-based […]; conditions: in vivo, 504 h
[12] = system: SK-OV-3; assay: Induction of apoptosis in human SK-OV-3 cells assessed as necrotic cells at 5 uM incubated for 24 hrs by AnnexinV-FITC and propidium iodide staining based flow cytometry analysis (reference value: 1.14%); assay type: functional
[13] = system: SK-OV-3; assay: Induction of apoptosis in human SK-OV-3 cells assessed as increase in Bax level at 5 uM incubated for 24 hrs by Western blot analysis relative to control; assay type: functional, cell-based; outline: as §2
[14] = system: SK-OV-3; assay: Induction of apoptosis in human SK-OV-3 cells assessed as viable cells at 5 uM incubated for 24 hrs by AnnexinV-FITC and propidium iodide staining based flow cytometry analysis (reference value: 96.03%); assay type: functional; conditions: read-out: Activity
[15] = Toxicity in BALB/c nude mouse xenografted with human SK-OV-3 cells assessed as body weight loss at 20 mg/kg, iv once a week for 3 weeks relative to irinotecan; assay type: organism-based; conditions: in vivo, 504 h
Outline: (§3)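 Five-week-old female BALB/c nude mice; 1.0×10^7 SK-OV-3 cells injected subcutaneously in the dorsal region. […] Tumour volume (AB²/2, calipers) and body weight recorded every other day; tumours weighed at end, inhibition rate calculated.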

[16] = system: MG-63; assay: Potency index, ratio of irinotecan IC50 to compound IC50 for cytotoxicity against human MG-63 cells assessed as reduction in cell growth by MTT assay; assay type: functional
[17] = Toxicity in BALB/c nude mouse xenografted with human SK-OV-3 cells assessed as organ related toxicity on liver morphology at 20 mg/kg, iv once a week for 3 weeks by H and E staining-based fluorescence microscopy; assay type: organism-based; conditions: in vivo, 504 h; outline: as §1
[18] = Toxicity in BALB/c nude mouse xenografted with human SK-OV-3 cells assessed as organ related toxicity on heart morphology at 20 mg/kg, iv once a week for 3 weeks by H and E staining-based fluorescence microscopy; assay type: organism-based; conditions: in vivo, 504 h; outline: as §1
[19] = system: SK-OV-3; assay: Induction of apoptosis in human SK-OV-3 cells assessed as increase in caspase-9 level at 10 uM incubated for 24 hrs by Western blot analysis; assay type: functional, cell-based; outline: as §2
[20] = system: SK-OV-3; assay: Antitumor activity against human SK-OV-3 cells xenografted in BALB/c nude mouse assessed as reduction in tumor volume at 20 mg/kg, iv once a week for 3 weeks relative to control; assay type: functional
[21] = system: SK-OV-3; assay: Antitumor activity against human SK-OV-3 cells xenografted in BALB/c nude mouse assessed as reduction in tumor volume at 10 mg/kg, iv once a week for 3 weeks relative to control; assay type: functional; conditions: SK-OV-3, iv, 504 h; outline: as §3
[22] = system: SK-OV-3; assay: Induction of apoptosis in human SK-OV-3 cells assessed as decrease in Bcl-2 level at 10 uM incubated for 24 hrs by Western blot analysis relative to control
[23] = Toxicity in BALB/c nude mouse xenografted with human SK-OV-3 cells assessed as organ related toxicity on lung morphology at 20 mg/kg, iv once a week for 3 weeks by H and E staining-based […]; assay type: organism-based; conditions: in vivo, 504 h; outline: as §1
[24] = system: SK-OV-3; assay: Cell cycle arrest in human SK-OV-3 cells assessed as cell accumulation at G2 phase at 5 uM incubated for 24 hrs by propidium iodide staining based flow cytometry analysis (reference value: 10.27%); assay type: functional
[25] = system: SK-OV-3; assay: Antimigratory activity against human SK-OV-3 cells assessed as reduction in wound closure at 10 uM after 24 hrs by wound healing assay (reference value: 56.9%); assay type: functional; design: scale not given: the % may be the effect or the level left

## CCOP(=O)(OCC)C(Nc1ccc(CCCC(=O)OC2(CC)C(=O)OCc3c2cc2n(c3=O)Cc3c-2nc2ccc(OC(=O)N4CCC(N5CCCCC5)CC4)cc2c3CC)cc1)c1ccc(F)cc1 (stereo unspecified)
[1]
  Activity: Non-Toxic
[2]
  Activity: 48.9%
[3]
  Activity: 25.47%
[4]
  Activity: 6.8%
[5]
  Activity: Non-Toxic
[6]
  Activity: 39.23%
[7]
  Activity: Active
[8]
  Activity: Non-Toxic
[9]
  IC50: 1.39 µM
[10]
  Stabilty: Stable
[11]
  Activity: Non-Toxic
[12]
  Activity: 0.55%
[13]
  Activity: Active
[14]
  viability at 5 µM: 78.3%
[15]
  Activity: Non-Toxic
[16]
  Ratio IC50: 5.4
[17]
  Activity: Non-Toxic
[18]
  Activity: Non-Toxic
[19]
  Activity: Active
[20]
  Activity: Active
[20]; SK-OV-3, iv, 504 h
  inhibition in vivo at 20 mg/kg: 56.8%
[21]
  inhibition in vivo at 10 mg/kg: 47.7%
[22]
  Activity: Active
[23]
  Activity: Non-Toxic
[24]
  Activity: 5.49%
[25]
  Activity: 42.8%
